Published values gathered from unrelated publications.
Each line is one published result; the experiments were not run side by side.
Read-out: metabolic stability
Medium: liver microsomes

Structure (SMILES)	system	setting	microsomal CLint [µL/min/mg]
N#Cc1ccc(C[C@H](Nc2c(Nc3ccc(F)cc3)c(=O)c2=O)C(=O)N2CCc3ccccc32)cc1	rat	10 µM, pH 7.4	34.6
CONC(=O)c1cccc2c1cc(C)n2-c1nc2c(c(NCc3ccccc3)n1)CCCN2	rat	1 µM, pH 7.4	413
O=C(Nc1ccc(OC(F)(F)Cl)cc1)c1cnc(N2CC[C@@H](O)C2)c(-c2ccn[nH]2)c1	rat	1 µM, pH 7.4	12.9
N#Cc1ccc(C[C@H](Nc2nnc(-c3ccc(Br)cc3)o2)C(=O)N2CCc3ccccc32)cc1	rat	10 µM, pH 7.4	25.7
O=C(NCc1nc(-c2ccccc2)cs1)[C@H]1CCCN(C(=O)COCC(F)F)C1	male Sprague-Dawley rat	0.5 µM	85
Cc1[nH]c(C)c(S(=O)(=O)Nc2ccc(C(F)(F)F)c(Cl)c2)c1C(=O)N(C)C	rat	–	122
COc1ccc(Cn2cc(CO[C@@H]3O[C@H]4[C@H](OC[C@H]4O)[C@H]3O)nn2)cc1	rat	–	< 14.4
CN1CCC[C@H](OCC(=O)N2CCC[C@H](C(=O)NCc3nc(-c4ccc(C(F)(F)F)cc4)cs3)C2)C1	male Sprague-Dawley rat	0.5 µM	33
Cc1cccc(-c2nnc(N[C@@H](Cc3ccc(C#N)cc3)C(=O)N3CCc4ccccc43)o2)c1	rat	10 µM, pH 7.4	38.5
CCOc1c([C@H](C)n2nc(C)c3c(N)ncnc32)cc(Cl)c(F)c1[C@@H]1CNC(=O)C1	rat	0.5 µM, pH 7.4	2.4
COCC(=O)N1CCC[C@H](C(=O)NCc2nc(-c3ccc(C)nc3)cs2)C1	male Sprague-Dawley rat	0.5 µM	6.3
O=C1c2ccccc2C(=O)N1CCCN1CCN(C(c2ccc(F)cc2)c2ccc(F)cc2)CC1	rat	100 ng/mL	101
COCC(=O)N1CCC[C@H](C(=O)NCc2nc(-c3ccc(OC)cc3)cs2)C1	male Sprague-Dawley rat	0.5 µM	39
N#Cc1ccc(C[C@H](Nc2nnc(-c3ccc(F)cc3)s2)C(=O)N2CCc3ccccc32)cc1	rat	10 µM, pH 7.4	35.9
Cc1[nH]c(C)c(S(=O)(=O)Nc2ccc(C(F)(F)F)c(Cl)c2Cl)c1C(=O)N1CCC(F)(F)C1	rat	–	21.8
N#Cc1ccc(C[C@H](Nc2c(Nc3ccc(Br)cc3)c(=O)c2=O)C(=O)N2CCc3ccccc32)cc1	rat	10 µM, pH 7.4	18.1
COCC(=O)N1CCC[C@H](C(=O)NCc2nc(-c3ccc(-c4ccccc4)cc3)cs2)C1	male Sprague-Dawley rat	0.5 µM	194
